According to article PMC4090943 (Bioorganic & medicinal chemistry letters, 2014):

Key:
rat mGlu5 = rat mGlu5 (Rattus norvegicus, UniProt P31424); experiment: Calcium mobilization mGlu5 assay; type: cell-based; conditions: HEK293A cells expressing rat mGlu5; EC80 glutamate; average of n ≥ 3
the other seven mGlus = experiment: Cell based functional mGlu selectivity assays; conditions: 10μM
[1] = test system: 68 clinically relevant GPCRs, ion channels, kinases, and transporters; experiment: LeadProfilingScreen radioligand binding assay panel; conditions: 10 μM compound; 68 targets
marble burying [2] = experiment: Mouse marble burying model of anxiety; type: in vivo; conditions: mice, IP, 15 minute pretreatment; P < 0.05 vs. vehicle, Dunnett's test
In short: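 Naïve mice given the test compound IP, with a vehicle control group, and then placed with glass marbles in deep bedding. The read-out was the number of marbles buried. n = 7-8 per dose. Each dose group was compared with the vehicle group by Dunnett's test (P < 0.05).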

[3] = Rat PO tissue distribution study; type: in vivo, male Sprague-Dawley rats; conditions: rat PO 10 mg/kg, 60 min
In short: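 Male Sprague-Dawley rats (n=2 per time point) received a single 10 mg/kg oral dose in 10% Tween 80 in 0.5% MC. At 60 min they were euthanized and decapitated, and blood, hepatic portal vein and brain were collected. After protein precipitation, plasma and brain homogenate supernatants were analysed by LC-MS/MS.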

[4] = non-human primate regulatory toxicology studies; cited from earlier work
marble burying [5] = conditions: mice; ref 7a,d; cited from earlier work

rat mGlu5, sequence (P31424 21-1203): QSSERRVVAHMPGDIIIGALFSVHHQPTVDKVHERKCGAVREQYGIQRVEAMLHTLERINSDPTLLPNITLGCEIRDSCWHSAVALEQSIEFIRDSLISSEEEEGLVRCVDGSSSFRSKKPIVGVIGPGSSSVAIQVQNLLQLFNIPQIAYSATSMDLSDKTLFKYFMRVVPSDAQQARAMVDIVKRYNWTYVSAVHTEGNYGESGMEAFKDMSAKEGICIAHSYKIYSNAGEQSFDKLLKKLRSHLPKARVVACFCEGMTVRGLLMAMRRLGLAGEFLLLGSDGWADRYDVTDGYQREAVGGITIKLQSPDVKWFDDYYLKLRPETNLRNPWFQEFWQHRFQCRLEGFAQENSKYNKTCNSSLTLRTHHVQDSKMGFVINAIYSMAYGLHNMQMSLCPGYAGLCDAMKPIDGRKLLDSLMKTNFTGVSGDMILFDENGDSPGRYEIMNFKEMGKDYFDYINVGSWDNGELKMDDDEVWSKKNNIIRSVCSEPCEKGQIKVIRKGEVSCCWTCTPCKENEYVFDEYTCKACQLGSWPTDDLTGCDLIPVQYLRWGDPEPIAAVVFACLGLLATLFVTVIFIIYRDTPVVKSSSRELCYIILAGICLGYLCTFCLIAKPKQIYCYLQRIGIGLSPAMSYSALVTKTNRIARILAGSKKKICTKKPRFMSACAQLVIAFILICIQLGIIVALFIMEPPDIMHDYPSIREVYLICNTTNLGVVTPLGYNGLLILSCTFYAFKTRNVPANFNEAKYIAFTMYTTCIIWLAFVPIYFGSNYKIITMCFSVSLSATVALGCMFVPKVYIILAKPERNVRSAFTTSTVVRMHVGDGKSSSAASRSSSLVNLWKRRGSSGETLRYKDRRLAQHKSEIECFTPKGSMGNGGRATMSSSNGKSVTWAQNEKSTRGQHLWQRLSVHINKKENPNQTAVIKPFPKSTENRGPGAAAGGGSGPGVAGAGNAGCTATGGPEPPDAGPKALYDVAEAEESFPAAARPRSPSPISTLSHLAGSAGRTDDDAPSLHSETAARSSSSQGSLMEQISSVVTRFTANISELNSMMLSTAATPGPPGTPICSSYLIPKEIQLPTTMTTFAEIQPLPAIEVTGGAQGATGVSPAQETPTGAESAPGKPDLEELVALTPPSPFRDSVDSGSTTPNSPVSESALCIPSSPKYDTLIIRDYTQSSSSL

## O=C(Nc1cncc(Oc2cncc(F)c2)n1)c1cccc(Cl)c1F [Compound 42]
Rat mGlu5
  mGlu5 pIC50 (± SEM): <4.5

## O=C(Nc1cncc(Oc2cncc(F)c2)n1)c1cc(F)cc(F)c1 [Compound 46]
Rat mGlu5
  mGlu5 pIC50 (± SEM): <4.5

## O=C(Nc1cncc(Oc2cncc(F)c2)n1)c1cc(Cl)cc(Cl)c1 [Compound 47]
Rat mGlu5
  mGlu5 pIC50 (± SEM): <4.5

## COc1cc(OC)cc(C(=O)Nc2cncc(Oc3cncc(F)c3)n2)c1 [Compound 49]
Rat mGlu5
  mGlu5 pIC50 (± SEM): <4.5

## N#Cc1cc(F)cc(C(=O)Nc2cncc(Oc3cncc(F)c3)n2)c1 [Compound 50]
Rat mGlu5
  mGlu5 pIC50 (± SEM): <4.5

## O=C(Nc1cncc(Oc2cncc(F)c2)n1)c1cccnc1 [Compound 60]
Rat mGlu5
  mGlu5 pIC50 (± SEM): <4.5

## O=C(Nc1cncc(Oc2cncc(F)c2)n1)c1cccnn1 [Compound 61]
Rat mGlu5
  mGlu5 pIC50 (± SEM): <4.5

## O=C(Nc1cncc(Oc2cncc(F)c2)n1)c1ccncn1 [Compound 63]
Rat mGlu5
  mGlu5 pIC50 (± SEM): <4.5

## Cc1ccc(C(=O)Nc2cncc(Oc3cncnc3)n2)s1 [Compound 65]
Rat mGlu5
  mGlu5 pIC50 (± SEM): <4.5

## O=C(Nc1cncc(Oc2cncnc2)n1)c1cc(Cl)ccn1 [Compound 68, 4-chloro-N-(6-(pyrimidin-5-yloxy)pyrazin-2-yl)picolinamide]
The other seven mGlus
  activity against the other seven mGlus: no detectable activity
[1]
  significant responses (>50% inhibition of radioligand binding) in panel: no significant responses were found
Marble burying [2]
  doses giving statistically significant inhibition of marble burying: greater than or equal to 10 mg/kg
[3]
  HPV (hepatic portal vein) concentration: 1.31 µM
  brain concentration: 1450 nM
  plasma concentration: 920 nM

## O=C(c1ccc(OC(F)F)c(C#Cc2ccccn2)c1)N1Cc2cccnc2C1 [GRN-529]
[4]
  toxicology finding: biliary epithelial hyperplasia

## Cc1cccc(C#Cc2ccccc2)n1 [MPEP]
Marble burying [5]
  effect on marble burying: inhibit marble burying

## CN1CC(=O)NC1=NC(=O)Nc1cccc(Cl)c1 [fenobam]
Marble burying [5]
  effect on marble burying: inhibit marble burying
